What was measured:
[1] = folding enthalpy; higher = less favourable; fluorescence melt of hairpins on a sequencing array, two-state fit; settings: sodium 0.088 M
How it was run: (§1)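 Folding enthalpy and melting temperature come from bootstrapped two-state fits to Cy3 fluorescence of library hairpins carrying annealed Cy3 and quencher oligos on a sequenced MiSeq flow cell. Imaging was done in 50 mM Na-HEPES pH 8.0, 25 mM NaCl, stepping by 2.5 °C up to 60 °C, and signals were normalised to pre-quench Cy3 and to control constructs. Results of four replicates were combined by inverse variance, and fitted temperatures were raised by 9.35 °C to match UV melts.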

[2] = melting temperature; fluorescence melt of hairpins on a sequencing array, two-state fit, raised by 9.35 °C to match UV melts; settings: sodium 0.088 M
How it was run: as §1

Sequence	folding enthalpy [1] [kcal/mol]	Tm [2] [°C]
GAAGCCGAAAGGCTGTTC ((((((....)))..)))	-10.4	47.4
GGGCAGGGAAACCTGCTC (.(((((....))))).)	-20	59.6
GCCCCGCGAAAGCTGCGC ((.(.((....)).).))	-13.6	36.6
GCGGACGGAAACACCCGC ((((..(....)..))))	-26.9	41.9
GATCTGCGTCAGATC ((((((...))))))	-29.4	49.6
GGCGTTGGAAACGATGCC (((.(.(....).).)))	-24.9	48
GGCCACGGAAACGCGACC ((.(.((....)).).))	-25.8	36.7
GATCTCATTCGAGATC ((((((....))))))	-39.4	53.5
GCTGTCGGAAACGACAAC (.(((((....))))).)	-12.9	40.9
GCAACCGAAAGGTAATGC ((((((....)))..)))	-20.1	38.6
GAAGGTGGAAACACCCTC ((.((((....)))).))	-12.1	33.8
CCGTGGAAACACGG (((((....)))))	-29.2	59.1
GTCGTACGAAAGTAAGAC (((.(((....))).)))	-33.2	52.1
GATCGATTATCGATC ((((((...))))))	-38.5	52.7
CGGGAGCGGAAACGCCCG (((..(((....))))))	-21.4	53.6
GTTTAGCGAAAGCTCAAC (((.(((....))).)))	-20.6	41.7
GAAACCGAAAGGTTTTC ((((((....))).)))	-17.3	50.6
CGAACGGAAACGTGCTCG ((((((....)))..)))	-15.1	28.5
GCCGAAGAAATTCGGC ((((((....))))))	-33.9	67.4

Sequence	folding enthalpy [1] [kcal/mol]	Tm [2] [°C]
GCTCACGAAAGTGTAGC ((((((....))).)))	-24.6	51.5
GGGGGCGGAAACGCCCTC (.(((((....))))).)	-11.6	63.4
GCGCAGTCGAAAGACCGC (((..(((....))))))	-26.1	52.8
GCTGCCCCGAAAGGGAGC (((..(((....))))))	-13.3	55.2
GATCCGTGCTCGGATC ((((((....))))))	-43.9	59.7
GATCCAGCATGGATC ((((((...))))))	-45.4	61.1
GCTGTGCGAAAGCAACGC ((..(((....)))..))	-13.7	49.9
GCGGTTACGAAAGTACGC (((..(((....))))))	-26.7	48.4
GGGGTGGGAAACCGCCTC (.((.((....)).)).)	-18.6	49.6
GATCTCTCTGAGATC ((((((...))))))	-37.5	55.4
GAGTGAGGAAACTCATTC ((.((((....)))).))	-23.5	38.5
GGCTATCGAAAGATGGCC (((.(((....))).)))	-52.3	59.8
GGGGGCGAAAGCCCTCCC ((((((....)))..)))	-9.75	51.9
GCTGAGCGAAAGCTATGC ((..(((....)))..))	-17.4	48.6
GGGACCGCGAAAGCGCCC (((..(((....))))))	-12.5	39.2
GCACATGAAAATGTGC ((((((....))))))	-39.8	62.4
GTGTCTGGAAACAGACGC (.(((((....))))).)	-33.4	54.7
GTCGTTGGAAACGATGAC (((.(.(....).).)))	-13.5	49
GCAACGCGAAAGCATGGC ((.(.((....)).).))	-13.1	33.8

Reference: the array DNA melting data of Ke et al. (doi:10.1101/2024.01.08.574731)
